The source made the active and inactive calls.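 How the source made its calls: active means inhibition of radioligand binding at or above 50% in any panel; inactive means inhibition below 50%.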
Key:
Assay in all cases: off-target binding at receptors and transporters, profiling panel, selectivity assay for HCV core dimerization inhibitor project, cell-based, radioligand binding, Ricerca panel (AID 624406)
[1] = test system: Cannabinoid CB1; details: at 10 µM, hits give high values
Procedure, shortened: (§1)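 Measure: percent inhibition of radioligand binding, negative values indicating enhanced binding; Controls: reference standards in each run; Repeats: duplicate measurements per compound.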

[2] = molecular target: D(3) dopamine receptor (Homo sapiens) (UniProt P35462); details: Dopamine D3, at 10 µM, hits give high values
Sequence of D(3) dopamine receptor (Homo sapiens) (P35462 whole entry, looked up): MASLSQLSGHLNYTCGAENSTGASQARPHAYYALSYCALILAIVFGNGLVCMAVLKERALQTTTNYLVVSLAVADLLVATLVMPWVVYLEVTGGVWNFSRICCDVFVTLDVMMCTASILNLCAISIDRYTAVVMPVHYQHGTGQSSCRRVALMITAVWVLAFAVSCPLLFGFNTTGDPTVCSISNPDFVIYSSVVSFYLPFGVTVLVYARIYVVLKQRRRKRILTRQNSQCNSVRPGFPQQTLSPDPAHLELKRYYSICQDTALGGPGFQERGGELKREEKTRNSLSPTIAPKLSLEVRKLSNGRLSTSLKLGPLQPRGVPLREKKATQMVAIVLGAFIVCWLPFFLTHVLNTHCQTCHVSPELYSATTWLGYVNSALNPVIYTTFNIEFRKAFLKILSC
Procedure, shortened: as §1

[3] = test system: Potassium Channel [KATP]; details: at 10 µM, hits give high values
Procedure, shortened: as §1

[4] = test system: Dopamine D4.2; details: at 10 µM, hits give high values
Procedure, shortened: as §1

[5] = test system: Purinergic P2X; details: at 10 µM, hits give high values
Procedure, shortened: as §1

[6] = test system: Androgen (Testosterone) AR; details: at 10 µM, hits give high values
Procedure, shortened: as §1

[7] = test system: Interleukin IL-1; details: at 10 µM, hits give high values
Procedure, shortened: as §1

[8] = test system: Adenosine A3; details: at 10 µM, hits give high values
Procedure, shortened: as §1

[9] = molecular target: Delta-type opioid receptor (Homo sapiens) (UniProt P41143); details: Opiate delat1 (OP1, DOP), at 10 µM, hits give high values
Procedure, shortened: as §1

[10] = test system: Melatonin MT1; details: at 10 µM, hits give high values
Procedure, shortened: as §1

[11] = test system: Voltage-dependent L-type calcium channel subunit beta-4 (Rattus norvegicus) + Pro-epidermal growth factor (Homo sapiens) + Estrogen receptor (Homo sapiens) + Glucocorticoid receptor (Homo sapiens) + 5-hydroxytryptamine receptor 1A (Homo sapiens) + Alpha-2A adrenergic receptor (Homo sapiens) + Adenosine receptor A3 (Homo sapiens) + Androgen receptor (Homo sapiens) + Muscarinic acetylcholine receptor M1 (Homo sapiens) + D(4) dopamine receptor (Homo sapiens) + Alpha-2A adrenergic receptor (Rattus norvegicus) + Sodium- and chloride-dependent GABA transporter 1 (Rattus norvegicus) + Endothelin receptor type B (Homo sapiens) + Histamine H2 receptor (Homo sapiens) + Endothelin-1 receptor (Homo sapiens) + Neuropeptide Y receptor type 1 (Homo sapiens) + B2 bradykinin receptor (Homo sapiens) + Sodium-dependent serotonin transporter (Homo sapiens) + Histamine H1 receptor (Homo sapiens) + Mu-type opioid receptor (Homo sapiens) + D(3) dopamine receptor (Homo sapiens) + Delta-type opioid receptor (Homo sapiens) + Kappa-type opioid receptor (Homo sapiens) + Glutamate receptor ionotropic, kainate 3 (Rattus norvegicus) + 5-hydroxytryptamine receptor 3A (Homo sapiens) + Melatonin receptor type 1A (Homo sapiens) + Neuropeptide Y receptor type 2 (Homo sapiens) + P2Y purinoceptor 1 (Rattus norvegicus) + Thyroid hormone receptor alpha (Rattus norvegicus) + Glutamate receptor ionotropic, NMDA 2B (Rattus norvegicus) + Sodium-dependent dopamine transporter (Homo sapiens) + Protein kinase C zeta type …; details: at 10 µM, hits give high values
Procedure, shortened: as §1

[12] = test system: Histamine H2; details: at 10 µM, hits give high values
Procedure, shortened: as §1

[13] = test system: Transporter, GABA; details: at 10 µM, hits give high values
Procedure, shortened: as §1

[14] = test system: Bradykinin B2; details: at 10 µM, hits give high values
Procedure, shortened: as §1

[15] = test system: Phorbol Ester; details: at 10 µM, hits give high values
Procedure, shortened: as §1

[16] = test system: Opiate mu (OP3, MOP); details: at 10 µM, hits give high values
Procedure, shortened: as §1

[17] = test system: Transporter, Dopamine (DAT); details: at 10 µM, hits give high values
Procedure, shortened: as §1

[18] = test system: Adrenergic alpha1B; details: at 10 µM, hits give high values
Procedure, shortened: as §1

[19] = test system: Transporter, Norepinephrine (NET); details: at 10 µM, hits give high values
Procedure, shortened: as §1

[20] = test system: GABAA; details: central, at 10 µM, hits give high values
Procedure, shortened: as §1

[21] = test system: Epidermal Growth Factor (EGF); details: at 10 µM, hits give high values
Procedure, shortened: as §1

[22] = molecular target: Muscarinic acetylcholine receptor M2 (Homo sapiens) (UniProt P08172); details: at 10 µM, hits give high values
Sequence of Muscarinic acetylcholine receptor M2 (Homo sapiens) (P08172 whole entry, looked up): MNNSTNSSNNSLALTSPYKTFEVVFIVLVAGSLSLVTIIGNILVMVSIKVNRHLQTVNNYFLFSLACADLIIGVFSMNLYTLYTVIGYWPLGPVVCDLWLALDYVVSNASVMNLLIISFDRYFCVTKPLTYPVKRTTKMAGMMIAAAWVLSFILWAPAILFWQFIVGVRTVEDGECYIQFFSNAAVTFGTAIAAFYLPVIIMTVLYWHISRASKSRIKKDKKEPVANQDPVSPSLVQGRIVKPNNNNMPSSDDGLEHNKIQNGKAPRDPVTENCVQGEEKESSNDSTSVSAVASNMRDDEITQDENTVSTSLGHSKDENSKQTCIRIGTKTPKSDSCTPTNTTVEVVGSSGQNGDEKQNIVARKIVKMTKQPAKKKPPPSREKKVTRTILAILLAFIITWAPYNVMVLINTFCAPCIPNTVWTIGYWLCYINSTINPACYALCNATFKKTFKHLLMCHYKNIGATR
Procedure, shortened: as §1

[23] = test system: Prostanoid EP4; details: at 10 µM, hits give high values
Procedure, shortened: as §1

[24] = test system: Transporter, Serotonin (5-Hydroxytryptamine); details: at 10 µM, hits give high values
Procedure, shortened: as §1

[25] = molecular target: D(1A) dopamine receptor (Homo sapiens) (UniProt P21728); details: Dopamine D1, at 10 µM, hits give high values
Procedure, shortened: as §1

[26] = molecular target: 5-hydroxytryptamine receptor 1A (Homo sapiens) (UniProt P08908); details: Serotonin (5-Hydroxytryptamine) 5-HT1A, at 10 µM, hits give high values
Sequence of 5-hydroxytryptamine receptor 1A (Homo sapiens) (P08908 whole entry, looked up): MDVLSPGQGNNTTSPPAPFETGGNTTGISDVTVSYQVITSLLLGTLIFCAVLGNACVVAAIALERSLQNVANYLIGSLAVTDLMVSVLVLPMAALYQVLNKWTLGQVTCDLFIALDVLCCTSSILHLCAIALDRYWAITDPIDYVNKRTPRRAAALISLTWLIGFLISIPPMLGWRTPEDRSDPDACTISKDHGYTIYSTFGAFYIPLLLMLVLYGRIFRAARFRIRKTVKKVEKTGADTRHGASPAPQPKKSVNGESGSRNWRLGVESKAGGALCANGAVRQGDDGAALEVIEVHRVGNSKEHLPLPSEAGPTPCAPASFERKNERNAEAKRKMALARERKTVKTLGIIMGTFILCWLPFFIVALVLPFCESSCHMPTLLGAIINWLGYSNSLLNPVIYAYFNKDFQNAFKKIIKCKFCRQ
Procedure, shortened: as §1

[27] = molecular target: Muscarinic acetylcholine receptor M1 (Homo sapiens) (UniProt P11229); details: at 10 µM, hits give high values
Procedure, shortened: as §1

[28] = test system: Adenosine A1; details: at 10 µM, hits give high values
Procedure, shortened: as §1

[29] = molecular target: 5-hydroxytryptamine receptor 2B (Homo sapiens) (UniProt P41595); details: Serotonin (5-Hydroxytryptamine) 5-HT2B, at 10 µM, hits give high values
Procedure, shortened: as §1

[30] = test system: Nicotinic Acetylcholine; details: at 10 µM, hits give high values
Procedure, shortened: as §1

[31] = test system: Adrenergic beta1; details: at 10 µM, hits give high values
Procedure, shortened: as §1

[32] = test system: Sigma 1; details: at 10 µM, hits give high values
Procedure, shortened: as §1

[33] = test system: Rolipram; details: at 10 µM, hits give high values
Procedure, shortened: as §1

[34] = test system: Calcium Channel L-Type; details: at 10 µM, hits give high values
Procedure, shortened: as §1

[35] = test system: Endothelin ETB; details: at 10 µM, hits give high values
Procedure, shortened: as §1

[36] = test system: Bradykinin B1; details: at 10 µM, hits give high values
Procedure, shortened: as §1

[37] = test system: Serotonin (5-Hydroxytryptamine) 5-HT3; details: at 10 µM, hits give high values
Procedure, shortened: as §1

[38] = test system: Adenosine A2A; details: at 10 µM, hits give high values
Procedure, shortened: as §1

[39] = test system: Endothelin ETA; details: at 10 µM, hits give high values
Procedure, shortened: as §1

[40] = molecular target: Estrogen receptor (Homo sapiens) (UniProt P03372); details: Estrogen Eralpha, at 10 µM, hits give high values
Sequence of Estrogen receptor (Homo sapiens) (P03372 whole entry, looked up): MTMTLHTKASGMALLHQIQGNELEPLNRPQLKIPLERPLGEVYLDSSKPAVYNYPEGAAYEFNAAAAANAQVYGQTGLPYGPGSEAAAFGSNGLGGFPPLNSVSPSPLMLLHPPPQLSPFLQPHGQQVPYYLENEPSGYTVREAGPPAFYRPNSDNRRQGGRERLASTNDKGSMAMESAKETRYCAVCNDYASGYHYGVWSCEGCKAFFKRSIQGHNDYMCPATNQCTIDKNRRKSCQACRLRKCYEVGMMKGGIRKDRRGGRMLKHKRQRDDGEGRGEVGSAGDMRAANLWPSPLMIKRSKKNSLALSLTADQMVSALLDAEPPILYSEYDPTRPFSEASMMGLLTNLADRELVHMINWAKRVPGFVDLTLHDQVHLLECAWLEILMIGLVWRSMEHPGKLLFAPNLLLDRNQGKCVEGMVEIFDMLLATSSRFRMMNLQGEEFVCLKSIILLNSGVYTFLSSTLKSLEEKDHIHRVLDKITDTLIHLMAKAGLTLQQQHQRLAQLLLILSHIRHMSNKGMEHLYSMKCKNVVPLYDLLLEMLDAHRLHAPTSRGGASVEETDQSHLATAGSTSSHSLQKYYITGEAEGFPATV
Procedure, shortened: as §1

[41] = test system: Histamine H3; details: at 10 µM, hits give high values
Procedure, shortened: as §1

[42] = test system: Calcium Channel N-Type; details: at 10 µM, hits give high values
Procedure, shortened: as §1

[43] = test system: Histamine H1; details: at 10 µM, hits give high values
Procedure, shortened: as §1

[44] = molecular target: Voltage-gated inwardly rectifying potassium channel KCNH2 (Homo sapiens) (UniProt Q12809); details: Potassium Channel hERG, at 10 µM, hits give high values
Sequence of Voltage-gated inwardly rectifying potassium channel KCNH2 (Homo sapiens) (Q12809 whole entry, looked up): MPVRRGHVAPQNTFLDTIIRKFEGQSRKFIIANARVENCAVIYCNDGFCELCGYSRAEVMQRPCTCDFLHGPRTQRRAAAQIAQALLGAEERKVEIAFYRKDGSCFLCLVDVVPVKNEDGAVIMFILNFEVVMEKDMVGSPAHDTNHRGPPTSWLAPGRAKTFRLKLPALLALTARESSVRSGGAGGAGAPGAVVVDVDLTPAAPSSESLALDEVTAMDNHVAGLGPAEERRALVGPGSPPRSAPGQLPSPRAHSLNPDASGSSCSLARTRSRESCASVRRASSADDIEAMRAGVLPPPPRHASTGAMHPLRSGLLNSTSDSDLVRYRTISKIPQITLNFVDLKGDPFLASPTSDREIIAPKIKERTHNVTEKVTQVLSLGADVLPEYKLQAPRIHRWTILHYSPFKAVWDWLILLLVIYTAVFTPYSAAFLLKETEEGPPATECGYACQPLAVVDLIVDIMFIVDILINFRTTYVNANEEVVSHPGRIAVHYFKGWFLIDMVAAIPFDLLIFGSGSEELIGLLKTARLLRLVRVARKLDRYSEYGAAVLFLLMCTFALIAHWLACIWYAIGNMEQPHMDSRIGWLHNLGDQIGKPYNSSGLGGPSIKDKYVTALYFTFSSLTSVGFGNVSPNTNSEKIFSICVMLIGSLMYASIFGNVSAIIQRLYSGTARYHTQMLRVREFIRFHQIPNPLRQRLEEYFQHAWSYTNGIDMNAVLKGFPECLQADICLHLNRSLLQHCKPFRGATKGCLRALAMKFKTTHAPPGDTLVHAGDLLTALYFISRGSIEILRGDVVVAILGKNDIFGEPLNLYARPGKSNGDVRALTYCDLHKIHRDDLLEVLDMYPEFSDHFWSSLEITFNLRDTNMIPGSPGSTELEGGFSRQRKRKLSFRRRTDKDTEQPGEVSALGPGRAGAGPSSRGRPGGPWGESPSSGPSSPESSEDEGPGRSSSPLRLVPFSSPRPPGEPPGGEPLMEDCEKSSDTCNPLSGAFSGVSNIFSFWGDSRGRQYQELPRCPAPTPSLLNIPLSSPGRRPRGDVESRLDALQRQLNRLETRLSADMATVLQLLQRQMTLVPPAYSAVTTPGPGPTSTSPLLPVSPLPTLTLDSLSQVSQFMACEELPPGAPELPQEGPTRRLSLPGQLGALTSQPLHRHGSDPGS
Procedure, shortened: as §1

[45] = test system: Adrenergic alpha1D; details: at 10 µM, hits give high values
Procedure, shortened: as §1

[46] = test system: GABAB1A; details: at 10 µM, hits give high values
Procedure, shortened: as §1

[47] = test system: Tachykinin NK1; details: at 10 µM, hits give high values
Procedure, shortened: as §1

[48] = test system: Thyroid Hormone; details: at 10 µM, hits give high values
Procedure, shortened: as §1

[49] = molecular target: Neuropeptide Y receptor type 2 (Homo sapiens) (UniProt P49146); details: Neuropeptide Y Y2, at 10 µM, hits give high values
Sequence of Neuropeptide Y receptor type 2 (Homo sapiens) (P49146 whole entry, looked up): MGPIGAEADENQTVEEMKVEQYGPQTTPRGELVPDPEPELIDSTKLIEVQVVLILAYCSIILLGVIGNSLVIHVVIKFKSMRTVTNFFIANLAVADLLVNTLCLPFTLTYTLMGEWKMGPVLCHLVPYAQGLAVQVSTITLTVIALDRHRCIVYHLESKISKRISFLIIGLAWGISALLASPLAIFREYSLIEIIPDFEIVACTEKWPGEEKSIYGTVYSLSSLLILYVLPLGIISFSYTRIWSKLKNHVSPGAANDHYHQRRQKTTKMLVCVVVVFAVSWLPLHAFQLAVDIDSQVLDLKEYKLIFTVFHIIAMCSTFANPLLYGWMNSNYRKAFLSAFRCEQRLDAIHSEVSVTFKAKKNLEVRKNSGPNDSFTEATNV
Procedure, shortened: as §1

[50] = test system: Glutamate Kainate; details: at 10 µM, hits give high values
Procedure, shortened: as §1

[51] = test system: Dopamine D2S; details: at 10 µM, hits give high values
Procedure, shortened: as §1

[52] = molecular target: Beta-2 adrenergic receptor (Homo sapiens) (UniProt P07550); details: Adrenergic beta2, at 10 µM, hits give high values
Sequence of Beta-2 adrenergic receptor (Homo sapiens) (P07550 whole entry, looked up): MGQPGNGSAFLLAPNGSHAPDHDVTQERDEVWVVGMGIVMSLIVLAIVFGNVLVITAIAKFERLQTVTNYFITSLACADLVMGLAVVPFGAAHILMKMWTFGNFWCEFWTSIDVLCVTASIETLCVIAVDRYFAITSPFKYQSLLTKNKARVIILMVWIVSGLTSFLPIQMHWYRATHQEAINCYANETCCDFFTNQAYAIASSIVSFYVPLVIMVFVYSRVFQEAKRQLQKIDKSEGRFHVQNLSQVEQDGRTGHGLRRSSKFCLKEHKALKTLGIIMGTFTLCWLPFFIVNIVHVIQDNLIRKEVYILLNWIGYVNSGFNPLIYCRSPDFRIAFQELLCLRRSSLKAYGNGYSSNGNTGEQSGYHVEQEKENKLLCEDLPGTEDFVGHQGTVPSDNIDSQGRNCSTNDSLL
Procedure, shortened: as §1

[53] = molecular target: Glucocorticoid receptor (Homo sapiens) (UniProt P04150); details: at 10 µM, hits give high values
Procedure, shortened: as §1

[54] = molecular target: Neuropeptide Y receptor type 1 (Homo sapiens) (UniProt P25929); details: Neuropeptide Y Y1, at 10 µM, hits give high values
Procedure, shortened: as §1

[55] = molecular target: Alpha-2A adrenergic receptor (Homo sapiens) (UniProt P08913); details: Adrenergic alpha2A, at 10 µM, hits give high values
Procedure, shortened: as §1

[56] = molecular target: Kappa-type opioid receptor (Homo sapiens) (UniProt P41145); details: Opiate kappa (OP2, KOP), at 10 µM, hits give high values
Sequence of Kappa-type opioid receptor (Homo sapiens) (P41145 whole entry, looked up): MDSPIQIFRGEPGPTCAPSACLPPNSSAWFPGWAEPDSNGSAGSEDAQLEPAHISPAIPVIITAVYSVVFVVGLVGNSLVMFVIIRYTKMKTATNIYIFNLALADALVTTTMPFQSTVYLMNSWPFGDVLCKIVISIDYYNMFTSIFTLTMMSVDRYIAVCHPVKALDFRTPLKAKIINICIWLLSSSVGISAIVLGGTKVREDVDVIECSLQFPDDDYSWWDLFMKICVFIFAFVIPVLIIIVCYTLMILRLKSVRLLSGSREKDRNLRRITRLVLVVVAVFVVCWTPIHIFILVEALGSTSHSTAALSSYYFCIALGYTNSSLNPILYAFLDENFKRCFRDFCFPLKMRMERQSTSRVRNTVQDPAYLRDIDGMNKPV
Procedure, shortened: as §1

[57] = test system: Purinergic P2Y; details: at 10 µM, hits give high values
Procedure, shortened: as §1

[58] = molecular target: Muscarinic acetylcholine receptor M3 (Homo sapiens) (UniProt P20309); details: at 10 µM, hits give high values
Sequence of Muscarinic acetylcholine receptor M3 (Homo sapiens) (P20309 whole entry, looked up): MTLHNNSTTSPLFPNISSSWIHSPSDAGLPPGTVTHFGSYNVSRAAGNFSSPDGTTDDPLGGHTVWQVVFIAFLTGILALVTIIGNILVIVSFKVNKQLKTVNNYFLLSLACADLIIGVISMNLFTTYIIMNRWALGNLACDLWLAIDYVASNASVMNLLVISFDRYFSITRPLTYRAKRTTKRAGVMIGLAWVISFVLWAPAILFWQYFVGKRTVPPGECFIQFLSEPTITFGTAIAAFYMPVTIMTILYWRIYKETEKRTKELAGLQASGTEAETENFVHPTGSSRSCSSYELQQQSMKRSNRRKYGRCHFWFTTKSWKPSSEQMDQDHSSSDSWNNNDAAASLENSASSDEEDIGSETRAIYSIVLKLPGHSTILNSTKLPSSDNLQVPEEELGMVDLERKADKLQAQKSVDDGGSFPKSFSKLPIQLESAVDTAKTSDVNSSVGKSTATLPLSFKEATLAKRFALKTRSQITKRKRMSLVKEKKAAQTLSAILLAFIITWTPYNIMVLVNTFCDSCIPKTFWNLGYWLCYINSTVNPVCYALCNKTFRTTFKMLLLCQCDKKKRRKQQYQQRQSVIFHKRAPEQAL
Procedure, shortened: as §1

[59] = test system: Adrenergic alpha1A; details: at 10 µM, hits give high values
Procedure, shortened: as §1

[60] = test system: Leukotriene, Cysteinyl CysLT1; details: at 10 µM, hits give high values
Procedure, shortened: as §1

[61] = test system: Glutamate NMDA; details: at 10 µM, hits give high values
Procedure, shortened: as §1

[62] = molecular target: Platelet-activating factor receptor (Homo sapiens) (UniProt P25105); details: Platelet Activating Factor (PAF), at 10 µM, hits give high values
Procedure, shortened: as §1

[63] = test system: Imidazoline I2; details: central, at 10 µM, hits give high values
Procedure, shortened: as §1

Cc1ccc(Cc2c(C)nc3nc(SCC(=O)NCCN4CCNCC4)nn3c2C)cc1
inhibition of radioligand binding [1]: 9% (inactive)
inhibition of radioligand binding [2]: 0% (inactive)
inhibition of radioligand binding [3]: -11% (inactive)
inhibition of radioligand binding [4]: -1% (inactive)
inhibition of radioligand binding [5]: 6% (inactive)
inhibition of radioligand binding [6]: 7% (inactive)
inhibition of radioligand binding [7]: 13% (inactive)
inhibition of radioligand binding [8]: 2% (inactive)
inhibition of radioligand binding [9]: -3% (inactive)
inhibition of radioligand binding [10]: 3% (inactive)
inhibition of radioligand binding [11]: 1% (inactive)
inhibition of radioligand binding [12]: 6% (inactive)
inhibition of radioligand binding [13]: 2% (inactive)
inhibition of radioligand binding [14]: -4% (inactive)
inhibition of radioligand binding [15]: -1% (inactive)
inhibition of radioligand binding [16]: 11% (inactive)
inhibition of radioligand binding [17]: 62%
inhibition of radioligand binding [18]: 63%
inhibition of radioligand binding [19]: 17% (inactive)
inhibition of radioligand binding ([20]; Flunitrazepam site): 19% (inactive)
inhibition of radioligand binding ([20]; Muscimol site): 26% (inactive)
inhibition of radioligand binding [21]: 7% (inactive)
inhibition of radioligand binding [22]: 49% (inactive)
inhibition of radioligand binding [23]: 1% (inactive)
inhibition of radioligand binding [24]: 16% (inactive)
inhibition of radioligand binding [25]: 6% (inactive)
inhibition of radioligand binding [26]: 15% (inactive)
inhibition of radioligand binding [27]: 42% (inactive)
inhibition of radioligand binding [28]: 9% (inactive)
inhibition of radioligand binding [29]: 21% (inactive)
inhibition of radioligand binding [30]: 1% (inactive)
inhibition of radioligand binding [31]: -2% (inactive)
inhibition of radioligand binding [32]: 12% (inactive)
inhibition of radioligand binding [33]: 1% (inactive)
inhibition of radioligand binding ([34]; Benzothiazepine site): 11% (inactive)
inhibition of radioligand binding ([34]; Dihydropyridine site): 3% (inactive)
inhibition of radioligand binding [35]: -1% (inactive)
inhibition of radioligand binding [36]: 5% (inactive)
inhibition of radioligand binding [37]: -4% (inactive)
inhibition of radioligand binding [38]: -2% (inactive)
inhibition of radioligand binding [39]: -5% (inactive)
inhibition of radioligand binding [40]: -4% (inactive)
inhibition of radioligand binding [41]: 9% (inactive)
inhibition of radioligand binding [42]: 5% (inactive)
inhibition of radioligand binding [43]: 24% (inactive)
inhibition of radioligand binding [44]: 13% (inactive)
inhibition of radioligand binding [45]: 60%
inhibition of radioligand binding [46]: 7% (inactive)
inhibition of radioligand binding [47]: 24% (inactive)
inhibition of radioligand binding [48]: 5% (inactive)
inhibition of radioligand binding [49]: -3% (inactive)
inhibition of radioligand binding [50]: 16% (inactive)
inhibition of radioligand binding [51]: 5% (inactive)
inhibition of radioligand binding [52]: 14% (inactive)
inhibition of radioligand binding [53]: 17% (inactive)
inhibition of radioligand binding [54]: 0% (inactive)
inhibition of radioligand binding [55]: 16% (inactive)
inhibition of radioligand binding [56]: 18% (inactive)
inhibition of radioligand binding [57]: 3% (inactive)
inhibition of radioligand binding [58]: 54%
inhibition of radioligand binding [59]: 27% (inactive)
inhibition of radioligand binding [60]: -7% (inactive)
inhibition of radioligand binding ([61]; Glycine site): 10% (inactive)
inhibition of radioligand binding ([61]; Phencyclidine site): 12% (inactive)
inhibition of radioligand binding ([61]; agonist site): 3% (inactive)
inhibition of radioligand binding [62]: 3% (inactive)
inhibition of radioligand binding [63]: 31% (inactive)
